Test results: ChEMBL document CHEMBL1148671, “Synthesis and antibacterial activity of C12 des-methyl ketolides” (2006)
≈ marks a conversion by molar mass, not a printed value.

Legend:
Assay type in all cases: functional
Streptococcus pneumoniae [1] = test: Antibacterial activity against erythromycin-resistant Streptococcus pneumoniae mef 5654 by broth microdilution method
Streptococcus pneumoniae [2] = test: Antibacterial activity against erythromycin-resistant Streptococcus pneumoniae mef S 3427 by broth microdilution method
Haemophilus influenzae [3] = test: Antibacterial activity against Haemophilus influenzae 49247 by broth microdilution method
How it was run: (§1)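 In vitro activity was read as the minimum inhibitory concentration (MIC) by broth microdilution and reported in μg/mL. The S. pneumoniae panel included erythromycin-resistant strains carrying mef or erm genes. Telithromycin and clarithromycin were run as comparators in every assay.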

Enterococcus faecalis [4] = test: Antibacterial activity against Enterococcus faecalis 29212 by broth microdilution method; how it was run: as §1
Enterococcus faecalis [5] = test: Antibacterial activity against Enterococcus faecalis bc11148-2 by broth microdilution method; how it was run: as §1
Streptococcus pyogenes = test: Antibacterial activity against Streptococcus pyogenes 8668 by broth microdilution method; how it was run: as §1
Streptococcus pneumoniae [6] = test: Antibacterial activity against Streptococcus pneumoniae 49619 by broth microdilution method; how it was run: as §1
Staphylococcus aureus [7] = test: Antibacterial activity against Staphylococcus aureus 29213 by broth microdilution method; conditions: ATCC29213; how it was run: as §1
Staphylococcus aureus [8] = test: Antibacterial activity against Staphylococcus aureus 33591 by broth microdilution method; how it was run: as §1
[9] = test system: Staphylococcus epidermidis; test: Antibacterial activity against Staphylococcus epidermidis 14990 by broth microdilution method; how it was run: as §1
[10] = test system: Staphylococcus epidermidis; test: Antibacterial activity against Staphylococcus epidermidis f50654 by broth microdilution method; how it was run: as §1
Streptococcus pneumoniae [11] = test: Antibacterial activity against Streptococcus pneumoniae 297-749 by broth microdilution method; how it was run: as §1
Streptococcus pneumoniae [12] = test: Antibacterial activity against Streptococcus pneumoniae 280-962 by broth microdilution method; how it was run: as §1
Streptococcus pneumoniae [13] = test: Antibacterial activity against erythromycin-resistant Streptococcus pneumoniae erm 6849 by broth microdilution method
Haemophilus influenzae [14] = test: Antibacterial activity against Haemophilus influenzae 2762 by broth microdilution method; how it was run: as §1

SMILES | MIC (Streptococcus pneumoniae [1]) | MIC (Streptococcus pneumoniae [2]) | MIC (Haemophilus influenzae [3]) | MIC (Enterococcus faecalis [4]) | MIC (Enterococcus faecalis [5]) | MIC (Streptococcus pyogenes) | MIC (Streptococcus pneumoniae [6]) | MIC (Staphylococcus aureus [7]) | MIC (Staphylococcus aureus [8]) | MIC [9] | MIC [10] | MIC (Streptococcus pneumoniae [11]) | MIC (Streptococcus pneumoniae [12]) | MIC (Streptococcus pneumoniae [13]) | MIC (Haemophilus influenzae [14])
CC[C@H]1OC(=O)[C@H](C)C(=O)[C@H](C)[C@@H](O[C@@H]2O[C@H](C)C[C@H](N(C)C)[C@H]2O)[C@](C)(OC)C[C@@H](C)C(=O)[C@H](C)[C@@H]2[C@@H]1OC(=O)N2CCCCn1cnc2ncccc21 | 3.13 µg/mL (≈ 4.05 µM) | 0.4 µg/mL (≈ 0.518 µM) | 3.13 µg/mL (≈ 4.05 µM) | 0.1 µg/mL (≈ 0.13 µM) | > 50 µg/mL | ≤ 0.05 µg/mL | ≤ 0.05 µg/mL | 0.4 µg/mL (≈ 0.518 µM) | > 50 µg/mL | 0.4 µg/mL (≈ 0.518 µM) | 0.4 µg/mL (≈ 0.518 µM) | ≤ 0.05 µg/mL | ≤ 0.05 µg/mL | 0.78 µg/mL (≈ 1.01 µM) | –
CC[C@H]1OC(=O)[C@H](C)C(=O)[C@H](C)[C@@H](O[C@@H]2O[C@H](C)C[C@H](N(C)C)[C@H]2O)[C@](C)(OC)C[C@@H](C)C(=O)[C@H](C)[C@@H]2[C@@H]1OC(=O)N2CCCCc1cnc2ccccc2c1 | 0.2 µg/mL (≈ 0.256 µM) | 0.1 µg/mL (≈ 0.128 µM) | 6.25 µg/mL (≈ 7.99 µM) | 0.1 µg/mL (≈ 0.128 µM) | 12.5 µg/mL (≈ 16 µM) | ≤ 0.05 µg/mL | ≤ 0.05 µg/mL | 0.4 µg/mL (≈ 0.512 µM) | > 50 µg/mL | 0.2 µg/mL (≈ 0.256 µM) | 0.4 µg/mL (≈ 0.512 µM) | ≤ 0.05 µg/mL | ≤ 0.05 µg/mL | 0.4 µg/mL (≈ 0.512 µM) | 1.56 µg/mL (≈ 1.99 µM)
CC[C@H]1OC(=O)[C@H](C)C(=O)[C@H](C)[C@@H](O[C@@H]2O[C@H](C)C[C@H](N(C)C)[C@H]2O)[C@](C)(OC)C[C@@H](C)C(=O)[C@H](C)[C@@H]2[C@@H]1OC(=O)N2CCCCc1ccc(-c2cncnc2)s1 | 0.4 µg/mL (≈ 0.491 µM) | – | 12.5 µg/mL (≈ 15.3 µM) | ≤ 0.05 µg/mL | > 50 µg/mL | ≤ 0.05 µg/mL | ≤ 0.05 µg/mL | 0.2 µg/mL (≈ 0.245 µM) | > 50 µg/mL | 0.2 µg/mL (≈ 0.245 µM) | 0.2 µg/mL (≈ 0.245 µM) | ≤ 0.05 µg/mL | ≤ 0.05 µg/mL | > 50 µg/mL | 3.13 µg/mL (≈ 3.84 µM)
CC[C@H]1OC(=O)[C@H](C)C(=O)[C@H](C)[C@@H](O[C@@H]2O[C@H](C)C[C@H](N(C)C)[C@H]2O)[C@](C)(OC)C[C@@H](C)C(=O)[C@H](C)[C@@H]2[C@@H]1OC(=O)N2CCCCc1ncc(-c2ccccc2)s1 | 1.56 µg/mL (≈ 1.92 µM) | 0.1 µg/mL (≈ 0.123 µM) | 12.5 µg/mL (≈ 15.4 µM) | 0.4 µg/mL (≈ 0.491 µM) | 6.25 µg/mL (≈ 7.68 µM) | 0.2 µg/mL (≈ 0.246 µM) | ≤ 0.05 µg/mL | 0.78 µg/mL (≈ 0.958 µM) | > 50 µg/mL | 0.78 µg/mL (≈ 0.958 µM) | 0.4 µg/mL (≈ 0.491 µM) | ≤ 0.05 µg/mL | ≤ 0.05 µg/mL | 25 µg/mL (≈ 30.7 µM) | 3.13 µg/mL (≈ 3.84 µM)
CC[C@H]1OC(=O)[C@H](C)C(=O)[C@H](C)[C@@H](O[C@@H]2O[C@H](C)C[C@H](N(C)C)[C@H]2O)[C@](C)(OC)C[C@@H](C)C(=O)[C@H](C)[C@@H]2[C@@H]1OC(=O)N2CCCCc1ccc2ccccc2n1 | 0.2 µg/mL (≈ 0.256 µM) | – | 3.13 µg/mL (≈ 4 µM) | ≤ 0.05 µg/mL | 3.13 µg/mL (≈ 4 µM) | ≤ 0.05 µg/mL | ≤ 0.05 µg/mL | 0.4 µg/mL (≈ 0.512 µM) | > 50 µg/mL | 0.2 µg/mL (≈ 0.256 µM) | 0.2 µg/mL (≈ 0.256 µM) | ≤ 0.05 µg/mL | ≤ 0.05 µg/mL | 25 µg/mL (≈ 32 µM) | –
CC[C@H]1OC(=O)[C@H](C)C(=O)[C@H](C)[C@@H](O[C@@H]2O[C@H](C)C[C@H](N(C)C)[C@H]2O)[C@](C)(OC)C[C@@H](C)C(=O)[C@H](C)[C@@H]2[C@@H]1OC(=O)N2CCCCc1ncc(-c2cccc(N)c2)s1 | 0.78 µg/mL (≈ 0.941 µM) | – | 6.25 µg/mL (≈ 7.54 µM) | 0.2 µg/mL (≈ 0.241 µM) | 3.13 µg/mL (≈ 3.78 µM) | ≤ 0.05 µg/mL | ≤ 0.05 µg/mL | 0.4 µg/mL (≈ 0.482 µM) | > 50 µg/mL | 0.4 µg/mL (≈ 0.482 µM) | 0.2 µg/mL (≈ 0.241 µM) | ≤ 0.05 µg/mL | ≤ 0.05 µg/mL | 50 µg/mL (≈ 60.3 µM) | 1.56 µg/mL (≈ 1.88 µM)
CC[C@H]1OC(=O)[C@H](C)C(=O)[C@H](C)[C@@H](O[C@@H]2O[C@H](C)C[C@H](N(C)C)[C@H]2O)[C@](C)(OC)C[C@@H](C)C(=O)[C@H](C)[C@@H]2[C@@H]1OC(=O)N2CCCCn1ccc2c(N)cccc21 | 0.78 µg/mL (≈ 0.994 µM) | – | 3.13 µg/mL (≈ 3.99 µM) | ≤ 0.05 µg/mL | 6.25 µg/mL (≈ 7.96 µM) | ≤ 0.05 µg/mL | 0.1 µg/mL (≈ 0.127 µM) | 0.2 µg/mL (≈ 0.255 µM) | > 50 µg/mL | 0.4 µg/mL (≈ 0.51 µM) | 0.78 µg/mL (≈ 0.994 µM) | ≤ 0.05 µg/mL | ≤ 0.05 µg/mL | 25 µg/mL (≈ 31.8 µM) | 1.56 µg/mL (≈ 1.99 µM)
CC[C@H]1OC(=O)[C@H](C)C(=O)[C@H](C)[C@@H](O[C@@H]2O[C@H](C)C[C@H](N(C)C)[C@H]2O)[C@](C)(OC)C[C@@H](C)C(=O)[C@H](C)[C@@H]2[C@@H]1OC(=O)N2CCCCn1cnc(-c2ccc(Cl)nc2)c1 | 0.78 µg/mL (≈ 0.937 µM) | 0.1 µg/mL (≈ 0.12 µM) | 6.25 µg/mL (≈ 7.51 µM) | ≤ 0.05 µg/mL | 0.4 µg/mL (≈ 0.481 µM) | ≤ 0.05 µg/mL | ≤ 0.05 µg/mL | 0.2 µg/mL (≈ 0.24 µM) | > 50 µg/mL | 0.1 µg/mL (≈ 0.12 µM) | 0.2 µg/mL (≈ 0.24 µM) | ≤ 0.05 µg/mL | ≤ 0.05 µg/mL | 0.4 µg/mL (≈ 0.481 µM) | 1.56 µg/mL (≈ 1.87 µM)
